Data published in ChEMBL document CHEMBL4184265, “Discovery of novel potent HCV NS5B polymerase non-nucleoside inhibitors bearing a fused benzofuran scaffold” (Bioorg Med Chem Lett, 2018).

Tests used:
[1] = Intrinsic solubility of the compound; assay type: physicochemical
[2] = Metabolic stability in rat liver microsomes assessed as parent compound remaining after 60 mins; assay type: ADME, microsome; details: read-out: Stability
[3] = Metabolic stability in human liver microsomes assessed as parent compound remaining after 60 mins; assay type: ADME, microsome; details: read-out: Stability
[4] = AUC (infinity) in Sprague-Dawley rat at 1 mg/kg, iv; assay type: ADME, organism-based; parameters: dose 1 mg/kg, time infinity, route intravenous; details: in vivo
Procedure, shortened: (§1)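 Sprague-Dawley rats (n=3) dosed iv at 1 mg/kg as a solution in 10% NMP/10% solutol/40% PEG-400/40% saline.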

[5] = Half life in Sprague-Dawley rat at 1 mg/kg, iv; assay type: ADME, organism-based; details: in vivo; procedure, shortened: as §1
Rattus norvegicus = experiment: Clearance in Sprague-Dawley rat at 1 mg/kg, iv; assay type: ADME, organism-based; details: in vivo; procedure, shortened: as §1
[6] = Oral bioavailability in Sprague-Dawley rat at 5 mg/kg; assay type: ADME, organism-based; details: in vivo
Procedure, shortened: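 Sprague-Dawley rats (n=3) dosed po at 5 mg/kg as a solution in 10% NMP/10% solutol/40% PEG-400/40% saline. Iv arm given at 1 mg/kg in the same vehicle.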

[7] = Volume of distribution at steady state in Sprague-Dawley rat at 1 mg/kg, iv; assay type: ADME, organism-based; details: in vivo, read-out: Vdss; procedure, shortened: as §1
[8] = Cytotoxicity against human HuH7 cells after 24 hrs; assay type: cell-based, Huh-7

Compound	solubility [1]	remaining at 1 h [2] [%]	remaining at 1 h [3] [%]	AUC(0-inf) [4] [ng·h/mL]	half-life [5] [h]	clearance (Rattus norvegicus) [mL/min/kg]	bioavailability [6] [%]	Vd [7] [L/kg]	further results
CNC(=O)c1c(-c2ccc(F)cc2)oc2cc3c(cc12)C(C)NC(=O)CN3S(C)(=O)=O (racemic)	Insoluble								
CNC(=O)c1c(-c2ccc(F)cc2)oc2cc3c(cc12)C(C)CCCN3S(C)(=O)=O (racemic)		0.8	0.8						
CNC(=O)c1c(-c2ccc(F)cc2)oc2cc3c(cc12)C(C)OC(CS(C)(=O)=O)CN3S(C)(=O)=O (racemic)		99.7	100	1060	3.62	16	30	1.51	
CNC(=O)c1c(-c2ccc(F)cc2)oc2cc(N(CCO)S(C)(=O)=O)c(C3CC3)cc12 [NESBUVIR]		84	53.3	1610	2.73	10.4	73	1.52	
CNC(=O)c1c(-c2ccc(F)cc2)oc2cc3c(cc12)[C@H](C)CCCN3S(C)(=O)=O				439	0.96	38.2	22	2.36	
CNC(=O)c1c(-c2ccc(F)cc2)oc2cc3c(cc12)C(C)NCCN3S(C)(=O)=O (racemic)	Soluble								
CNC(=O)c1c(-c2ccc(F)cc2)oc2cc3c(cc12)[C@H](C)NC(=O)CN3S(C)(=O)=O				379	0.68	44.5	14	1.74	
CNC(=O)c1c(-c2ccc(F)cc2)oc2cc3c(cc12)C(C)N(C)CCN3S(C)(=O)=O (racemic)	Soluble								
CNC(=O)c1c(-c2ccc(F)cc2)oc2cc3c(cc12)[C@@H](C)OCCN3S(C)(=O)=O				234	0.34	78	16	1.79	
CNC(=O)c1c(-c2ccc(F)cc2)oc2cc3c(cc12)C(C)n1nncc1CN3S(C)(=O)=O (racemic)	Insoluble								
CNC(=O)c1c(-c2ccc(F)cc2)oc2cc3c(cc12)[C@H](C)O[C@H](CS(C)(=O)=O)CN3S(C)(=O)=O		100	100						CC50 at 24 h [8]: > 10 µM
CNC(=O)c1c(-c2ccc(F)cc2)oc2cc3c(cc12)[C@H](C)OCCN3S(C)(=O)=O		5	32.6						
CNC(=O)c1c(-c2ccc(F)cc2)oc2cc3c(cc12)C(C)n1nnnc1CN3S(C)(=O)=O (racemic)	Insoluble								
CNC(=O)c1c(-c2ccc(F)cc2)oc2cc3c(cc12)[C@H](C)n1nncc1CN3S(C)(=O)=O				1300	2.43	12.8	57	1.41	
CNC(=O)c1c(-c2ccc(F)cc2)oc2cc3c(cc12)[C@H](C)O[C@H](CO)CN3S(C)(=O)=O		60	100	759	1.32	22	73	2.25	CC50 at 24 h [8]: > 3 µM
CNC(=O)c1c(-c2ccc(F)cc2)oc2cc3c(cc12)C(C)N(C)C(=O)CN3S(C)(=O)=O (racemic)	Insoluble								
CNC(=O)c1c(-c2ccc(F)cc2)oc2cc3c(cc12)C(C)n1ccnc1CN3S(C)(=O)=O (racemic)	Insoluble								
CNC(=O)c1c(-c2ccc(F)cc2)oc2cc3c(cc12)C(C)OC(CO)CN3S(C)(=O)=O (racemic)		68.9	85.9						
CS(=O)(=O)N1CCCCc2cc3c(-c4ncc[nH]4)c(-c4ccc(F)cc4)oc3cc21	Insoluble								
